One may read the apparent Kd as the concentration giving half-maximal binding under the conditions of the assay.

The test system of this data set is MS2 coat protein. Description: apparent Kd, MS2 coat protein; higher = weaker binding; RNA-MaP array; FMN 200 µM where present. The essentials: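 Stalled E. coli RNA polymerase produced the designs on Illumina sequencing-chip clusters. SNAP-549-labelled MS2 coat protein was added from 0.7 or 1.5 nM, doubling to 3 µM, without and then with constant ligand, in 100 mM Tris-HCl pH 7.5, 80 mM KCl, 4 mM MgCl2, BSA, DTT, yeast tRNA and Tween-20. The apparent Kd is the median of filtered per-cluster fits of green signal normalised to red-channel RNA signal and control-cluster median Fmax.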

Where [1] appears, read: designed as: OFF switch for flavin mononucleotide, no ligand.
The mark [2] stands for this setting: ligand present: flavin mononucleotide, designed as: OFF switch for flavin mononucleotide.
Where [3] appears, read: designed as: ON switch for flavin mononucleotide, no ligand.
Where [4] appears, read: ligand present: flavin mononucleotide, designed as: ON switch for flavin mononucleotide.

As to “AAACGGGCAGGAUAUGCGUACUCACGGGAAAACUGAAUGGUACAUGAGGAUCACCCAUGUAGAAGGGCUUAAAA”, the “apparent Kd” value was 53.5 nM under setting [1] and 46.1 nM under setting [2]. For the sequence “AAAAUACAUGAGGAUCACCCAUGUGAAAAUAUGGGAGGAUAUACCGAAAAAAAAAAAAAGGUAGAAGGCCCAAAAA”, the “apparent Kd” value is 22.5 nM under setting [3] and 32.5 nM under setting [4]. Consider “GUUUUUCCUCAUGUACAUGAGGAACAUGAGGAUCACCCAUGUAGAAGGAAUUUUUUUAAGUUUAGUUAGGAUAUACAUAUAUUG”, for which the “apparent Kd” value is, setting by setting: under setting [1], 106 nM; under setting [2], 71.5 nM. On the same counts, the results for “CAGUCUACAGGAUAUACAUGAGGAUCACCCAUGUUUAUCAACUUUCAGUAAUCCAUAUGUAGAAGGGUAGACUG” are 23.9 nM and 79.1 nM. Turning to “CGCUACGUUUCGUAGCAGCUAGGUGAGGAUAUUCAAUUUUUCACAUGAGGAUCACCCAUGUAUGUGAAGAAGGCGCCUAGAAAA”, the “apparent Kd” value is, setting by setting: under setting [3], 11 nM; under setting [4], 4.78 nM. With “AGUCGGAGCAGAGGAUAUAUACAUGAGGAUCACCCAUGUAAAUGAAUAAGCUGGAAACAGCAAGUAUAGAAGGCUGCUCCGACA”, the “apparent Kd” value turned out to be 14.5 nM under setting [1] and 16.2 nM under setting [2]. On the same counts, the results for “UUUUAGGCAGGAUAUACAUUUUUUUUAUUAUCCUCAUUAUUACAUGAGGAUCACCCAUGUAGAAGGGCCAUUUU” are 48.1 nM and 50.2 nM. “UUGUACUAGGGAGGAUAUGGGAAGAUACAUGAGGAUCACCCAUGUUUAAGAAUGCCGAGAGGCAACUAGAAGGCCCUAGUACCU”: the “apparent Kd” value is, setting by setting: under setting [3], 473 nM; under setting [4], 19.4 nM. Consider “GGGAAGUGAGGAUAUGCUGCUCGUCACUUGCGUGAUGAGUAGCAGAAGGUACAUGAGGAUCACCCAUGUAAAGA”, for which the “apparent Kd” value under setting [1] is 29.5 nM and the “apparent Kd” value under setting [2] was determined as 20.7 nM. For the sequence “UUAAUCUAUACAGGAUAUCCAUACGCUGCAUACGGAGAAGGGUAACAAUCAUGAGGACAUGAGGAUCACCCAUGUUGUGACCAU”, the “apparent Kd” value under setting [3] is 198 nM and the “apparent Kd” value under setting [4] turned out to be 97.1 nM.

For “GUCGAAACCAUACUGGUCGACGGUCAGGAUAUACAUGAGGAUCACCCAUGUGCUAUUGAUACUAUGUAGAAGGGACCCACCGCA”, the “apparent Kd” value under setting [1] is 15.2 nM.

In the case of “CGUGCUUAUGUAGGAUAUGGUUAUCUAUGUCUAGUUACUAGACAUAGAUAACCAGAAGGACAUGAGGAUCACCCAUGUUGCACG”, the “apparent Kd” value is 8.28 nM under setting [1] and 15.5 nM under setting [2]. For “CGUAGGAUCCAGAAGGCAUGAACAUGAGGAUCACCCAUGUCAAAAGACAUGAGGAUAUGGAUCCUACGAAAAGUGCGAAAGCAC”, the “apparent Kd” value under setting [3] turned out to be 19 nM and the “apparent Kd” value under setting [4] amounted to 5.55 nM. For the sequence “GUGAAGUAAGGAUAUAGUGGAAAAGAUAAGGUAUGAGAGUUCUAGAAGGUACAUGAGGAUCACCCAUGUUAGGG”, the “apparent Kd” value under setting [1] came out at 301 nM and the “apparent Kd” value under setting [2] is 186 nM.

Turning to “CUGAGUAGUCAGGAUAUGCUGUACAAAAGUACAGCAGAAGGGAUUACAUGAGGAUCACCCAUGUUUACUUCAUG”, the “apparent Kd” value was found to be 44.8 nM under setting [1] and 209 nM under setting [2].

For “UCGUGGUCAGGAUAUACAUGAGGAUCACCCAUGUAAAAGAGCAUUAAGGAGAGACUACGUAGAAGGGACAAAUU”, the “apparent Kd” value came out at 51.6 nM under setting [1] and 47.2 nM under setting [2]. Turning to “AAUGUGUCAGGAUAUUGUUAGUUUAGUUGUUUGUAUUAGUUCGAGAAGGGACAUGAGGAUCACCCAUGUUGUUU”, the “apparent Kd” value reads like this: under setting [1], 30.2 nM; under setting [2], 30.6 nM.

Take “GGAAGGUGAGGAUAUACAAUGACGGAAACGUCAGGUGAGAGACAUGAGGAUCACCCAUGUAGAAGGCACGGAGA”: the “apparent Kd” value is, setting by setting: under setting [1], 73.7 nM; under setting [2], 730 nM. Take “UUUAUUAAUUAAUAUAAUAAGAUCACAUGAGGAUCACCCAUGUAGGAUAUCAGCUCGAUUAGAGCUGAGAAGGACAUAAUUAUA”: the “apparent Kd” value under setting [1] was found to be 34.8 nM and the “apparent Kd” value under setting [2] was 110 nM. With “GCGUCAGAAUUAAUUGUGACAUACAGAAGGCAAUAGUUUAUUUCAGACAUGAGGAUCACCCAUGUUGAGGAUAUGUAUUUACUC”, the “apparent Kd” value runs as follows: under setting [1], 8.92 nM; under setting [2], 7.82 nM.

Regarding “GUAGUGUAUGUAGGAUAUGUGAAGCAAAGCUUCACAGAAGGACAUGAGGAUCACCCAUGUAUUACAGUCAGCAAUCUGACUGUU”, the “apparent Kd” value under setting [1] worked out at 39.8 nM and the “apparent Kd” value under setting [2] came to 137 nM. On the same counts, the results for “AAUUAUUGAUGAGGAUAUUGUGGUGAAACACCACAAGAAGGCAUUAUACACAUGAGGAUCACCCAUGUGAGCCUGAUGCUUAUG” are 16.7 nM and 21.2 nM. On the same counts, the results for “UACAUGAGGAUCACCCAUGUUUUGUCGUGUAUGGUAUUUAUCUAGGAUAUCAAGUUGUUUAUUUAUGAGAAGGAGAAUAUUAAU” are 34.3 nM and 38.1 nM. On the same counts, the results for “GGAUAGGACAGAGGAUAUACGUGCUAGAGAUACUAGCAAAUUUUCCUCACAUGAGGAUCACCCAUGUAGAAGGCUGUCCUAUCG” are 24.6 nM and 511 nM.

On to “UCGAGUCAUGAGAAGGACUGAUGUUACAUGAGGAUCACCCAUGUCAUGGGUAGGAUAUCAUUGACACGGCUGUACCUCUCUUAC”, for which the “apparent Kd” value reads like this: under setting [3], 196 nM; under setting [4], 47.7 nM.

With “GCAUUGAUAACAGGAUAUAUGAAUCCUACAUGAGGAUCACCCAUGUAGGUGAUCAGCCGUGAUUAGUAGAAGGGUUAUCAAUGC”, the “apparent Kd” value under setting [3] was found to be 13 nM and the “apparent Kd” value under setting [4] was determined as 6.49 nM.

As for “GGAGCCGGCACCGAGGAUAUUCAUAUUAAAACAUGAGGAUCACCCAUGUACCGCAGAAGCGGUUGGGAGAAGGCGGAUCGGCUCG”, the “apparent Kd” value is, setting by setting: under setting [3], 691 nM; under setting [4], 42.1 nM. “CCAUGUCUAUGAGGAUAUCCGAAUUAGCGUUUGACAACGAUGAGUUCUCCAGGAGAAGGCAUGGACAUGAGGAUCACCCAUGUA”: the “apparent Kd” value under setting [1] was 29.6 nM and the “apparent Kd” value under setting [2] came out at 75.5 nM. In the case of “UCAGUAGAGUCAGGAUAUACGUCCAAAUUUCCUCACAUGAGGAUCACCCAUGUAGAAGGGACUCUACUGUAAGUCGGAAACGAC”, the “apparent Kd” value is, setting by setting: under setting [1], 7.42 nM; under setting [2], 31 nM. On the same counts, the results for “UUAGAAUUGUUAGGAUAUUAAUUAUUGUAUAGUAUGAUCUACAUGAGGAUCACCCAUGUUAAAUAUAAGAAGGAACGUUAGAUU” are 57.6 nM and 51.3 nM. For the sequence “UACCGCCGCACGGACGCGUUGAGUCAGGAUAUACAUGAGGAUCACCCAUGUGAAGGCCGGCUCAUGUAGAAGGGACAAGCGUUG”, the “apparent Kd” value under setting [1] was found to be 6.2 nM and the “apparent Kd” value under setting [2] was determined as 7.14 nM. As to “UUGGACGUCGUAGGAUAUGUAGGAUAUUCCUACAUGAGGAUCACCCAUGUUGACUUGGAAGAAGGACAGAAGGACGAUGUCCAU”, the “apparent Kd” value is 22 nM under setting [3] and 4.06 nM under setting [4]. “UAUAUACAUGAGGAUCACCCAUGUGAGGAUAUGCUUUAUUAUUAUUAUUAUUAUUAUUGCAGAAGGUACAUUAU”: the “apparent Kd” value turned out to be 28.9 nM under setting [1] and 28.8 nM under setting [2].

For the sequence “AAAUGGAACUAAGGAUAUCUGUAUUUUGUUGAAACAUGAGGAUCACCCAUGUUCAUGAAAUUAUAGGAGAAGGUAGAUCCAUAA”, the “apparent Kd” value is, setting by setting: under setting [3], 4.51 nM; under setting [4], 4.6 nM.

As for “GUAGCAUACCGAGGAUAUUCAUACCGUAAACGGACAUGAGGAUCACCCAUGUGGCGAAAGCCUUGGGAGAAGGCGGAAUGCUAC”, the “apparent Kd” value under setting [3] was 556 nM and the “apparent Kd” value under setting [4] came out at 30.5 nM. For “UGAUAGAGCCUAGGAUAUUCGGAUCUACUACAAGGAGAAGGAGGUAGUCGGUGACGAACAUGAGGAUCACCCAUGUCGUCCUUC”, the “apparent Kd” value was determined as 67.8 nM under setting [1] and 69.9 nM under setting [2]. Turning to “UGUCGGAGCAGAGGAUAUUACAUGAGGAUCACCCAUGUAUGAACCAAUAGCUGGAAAGAGCAAUGUAAGAAGGCUGCUCCGACA”, the “apparent Kd” value stood at 19.7 nM under setting [1] and 181 nM under setting [2]. Take “UCAUAUAUACAAGGAUAUCAAUUAUAUACACAUCCUACAUGAGGAUCACCCAUGUUUUAUUUUUUUGAGAAGGUGUAUUGUCGG”: the “apparent Kd” value reads like this: under setting [3], 24.1 nM; under setting [4], 32.1 nM. “AACUCACAUGAGGAUCACCCAUGUGAGGAUAUAUUAUUAUGGCUGUUAUGCUGUAGUGGUAGAAGGCGCGUGAU”: the “apparent Kd” value runs as follows: under setting [1], 33.2 nM; under setting [2], 28.7 nM. “CUUUUGUGAGGAUAUCAGUAUUAAAUAAAUAAAAUUACUACUGAGAAGGCACAUGAGGAUCACCCAUGUUCCUC”: the “apparent Kd” value by setting is: under setting [1], 33.4 nM; under setting [2], 201 nM. “GCUAUCGAUGUAGGAUAUGAUAUAGAAACUAUGUCAGAAGGACAUGAGGAUCACCCAUGUCAAUGGAUGGAGAGAAGAGAUGGC”: the “apparent Kd” value reads like this: under setting [1], 26.7 nM; under setting [2], 52.5 nM.

Take “GAGUGGUGGAGAGGAUAUACAUUGUUAUUCACUGUAGAAGGUUCUAACAUGAGGAUCACCCAUGUAGGACUAUUCCUGUGUUUU”: the “apparent Kd” value reads like this: under setting [3], 13.4 nM; under setting [4], 10.4 nM. “GGAGCUCCCAUUAACAUGAGGAUCACCCAUGUCAAAAGACAUGAGGAUAUGCUACCUAAUUGGUAGCAGAAGGCAUGGAGCUCC”: the “apparent Kd” value runs as follows: under setting [3], 1160 nM; under setting [4], 81 nM.

With “UACAUUGCUUAGAAGGGAUAUAUAUAAUUUUAGUCAGGAUAUAGAUACAGUACAACAUGAGGACAUGAGGAUCACCCAUGUAUU”, the “apparent Kd” value is, setting by setting: under setting [3], 25.9 nM; under setting [4], 18.4 nM. Turning to “UGGUACAUGAGGAUCACCCAUGUAAGAGCCCUCAUGCGAUGUAGAAGGAUUAUGCGAGUAGUGCAAUAGGAUAUACAUGAGUUU”, the “apparent Kd” value by setting is: under setting [1], 216 nM; under setting [2], 163 nM. On the same counts, the results for “UAGGUGUGAGGAUAUGGUAAAGAAAAGAUGAUGAAAGAACUCCAGAAGGCACAUGAGGAUCACCCAUGUAGAUG” are 26.3 nM and 54.5 nM. With “GGGUACAUCGGAGGAUAUCAUGUAAAUACAUGAGGAUCACCCAUGUCGCUGGAGACAUCGGAGAUUGAGAAGGCCGAUGUACCG”, the “apparent Kd” value was 26.6 nM under setting [3] and 303 nM under setting [4].

In the case of “GACUUGUAUGAGAAGGGACAUGGACUAGAUGUGACAUGAGGAUCACCCAUGUCAGGAUAUCAAGCGACCCGUAGCCGAUAGGCG”, the “apparent Kd” value is, setting by setting: under setting [1], 10.5 nM; under setting [2], 46 nM.

Values taken from the EternaBench riboswitch data.
